The source made the active and inactive calls. The calls are words filed in the database; no cut-off is given here.
Experiments:
[1] = biological target: T1, DNA topoisomerase II (Homo sapiens) (UniProt P11388+Q02880); assay: Interfacial poisoning activity at DNA-topoisomerase 2 (unknown origin) using catenated kDNA as substrate assessed as linear DNA formation at 1 to 100 uM after 30 mins by agarose gel electrophoresis; assay type: protein assay
Outline: (§1)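 Catenated DNA incubated with topo II and compound at 1, 10 and 100 µM; gel products scored for linear DNA (poison type) versus nicked circular/relaxed DNA retained in wells (catalytic inhibitor type); etoposide at 1, 10, 100 µM as control.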

DU-145 [2] = assay: Cell cycle arrest in human DU145 cells assessed as accumulation at subG1 phase at 0.5 uM after 48 hrs by propidium iodide staining-based flow cytometric analysis (reference value: 6.52%); assay type: functional
Calf thymus DNA [3] = assay: Stabilization of calf thymus DNA at 1:2 DNA to compound molar ratio by CD spectroscopic analysis; assay type: nucleic-acid assay; details: Bos taurus
Outline: (§2)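 CD spectra of CT-DNA with compound added at 10 µM to equal CT-DNA concentration (1:1), then raised to 1:2 DNA:ligand; positive band at 275 nm monitored.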

DU-145 [4] = assay: Induction of apoptosis in human DU145 cells assessed as late apoptotic cells at 1 uM after 48 hrs by annexin V-FITC/propidium iodide staining-based flow cytometric analysis (reference value: 1.52%); assay type: functional
Calf thymus DNA [5] = assay: Stabilization of calf thymus DNA at 1:1 DNA to compound molar ratio by CD spectroscopic analysis; assay type: nucleic-acid assay; details: Bos taurus; outline: as §2
DU-145 [6] = assay: Cytotoxicity against human DU145 cells after 48 hrs by MTT assay; assay type: functional, cell-based; details: DU-145, 48 h
Outline: (§3)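 Human cancer cell lines (A549 lung, MCF-7 breast, DU-145 prostate, HeLa cervical) exposed to compounds for 48 h; 50% inhibitory concentration derived, average of three individual experiments; doxorubicin reference agent.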

DU-145 [7] = assay: Induction of apoptosis in human DU145 cells assessed as necrotic cells at 0.5 uM after 48 hrs by annexin V-FITC/propidium iodide staining-based flow cytometric analysis (reference value: 0.1%); assay type: functional
DU-145 [8] = assay: Induction of apoptosis in human DU145 cells assessed as early apoptotic cells at 0.5 uM after 48 hrs by annexin V-FITC/propidium iodide staining-based flow cytometric analysis (reference value: 0.43%); assay type: functional
A549 = assay: Cytotoxicity against human A549 cells after 48 hrs by MTT assay; assay type: functional, cell-based; details: A549, 48 h; outline: as §3
Calf thymus DNA [9] = assay: Induction of DNA intercalation of calf thymus DNA at 1 uM by UV-vis spectrophotometric analysis; assay type: nucleic-acid assay; details: Bos taurus
DU-145 [10] = assay: Cell cycle arrest in human DU145 cells assessed as accumulation at S phase at 1 uM after 48 hrs by propidium iodide staining-based flow cytometric analysis (reference value: 4.02%); assay type: functional
DU-145 [11] = assay: Cell cycle arrest in human DU145 cells assessed as accumulation at G0/G1 phase at 1 uM after 48 hrs by propidium iodide staining-based flow cytometric analysis (reference value: 85.94%); assay type: functional
DU-145 [12] = assay: Induction of apoptosis in human DU145 cells assessed as early apoptotic cells at 1 uM after 48 hrs by annexin V-FITC/propidium iodide staining-based flow cytometric analysis (reference value: 0.43%); assay type: functional
DU-145 [13] = assay: Cell cycle arrest in human DU145 cells assessed as accumulation at G0/G1 phase at 0.5 uM after 48 hrs by propidium iodide staining-based flow cytometric analysis (reference value: 85.94%); assay type: functional
DU-145 [14] = assay: Induction of apoptosis in human DU145 cells assessed as wrinkled cells at 0.5 uM after 48 hrs by Hoechst 33258 staining-based confocal microscopic analysis; assay type: functional, cell-based
Outline: (§4)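 Hoechst H33258 staining of treated DU-145 cells at 0.5 µM; apoptotic cells (apoptotic bodies, condensation, nuclear fragmentation) counted by manual field quantification under the microscope, compared with control.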

DU-145 [15] = assay: Induction of apoptosis in human DU145 cells assessed as late apoptotic cells at 0.5 uM after 48 hrs by annexin V-FITC/propidium iodide staining-based flow cytometric analysis (reference value: 1.52%); assay type: functional
Calf thymus DNA [16] = assay: Induction of DNA intercalation of calf thymus DNA at 10 uM by spectrofluorimetric analysis; assay type: nucleic-acid assay; details: Bos taurus
Outline: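 Fluorescence titration: CT-DNA added to compound solution and quenching of compound emission peak monitored (617 or 567 nm, depending on compound).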

[17] = biological target: T1, DNA topoisomerase II (Homo sapiens); assay: Inhibition of DNA-topoisomerase 2 catalytic activity (unknown origin) using catenated kDNA as substrate assessed as formation of nicked circular and relaxed DNA at 1 to 100 uM after 30 mins by agarose gel electrophoresis; assay type: protein assay; outline: as §1
Calf thymus DNA [18] = assay: Binding affinity to calf thymus DNA surface at 1 uM by UV-vis spectrophotometric analysis; assay type: nucleic-acid assay; details: Bos taurus
DU-145 [19] = assay: Cell cycle arrest in human DU145 cells assessed as accumulation at subG1 phase at 1 uM after 48 hrs by propidium iodide staining-based flow cytometric analysis (reference value: 6.52%); assay type: functional
DU-145 [20] = assay: Induction of apoptosis in human DU145 cells assessed as viable cells at 1 uM after 48 hrs by annexin V-FITC/propidium iodide staining-based flow cytometric analysis (reference value: 97.95%); assay type: functional; details: DU-145, 48 h, read-out: Activity
DU-145 [21] = assay: Cell cycle arrest in human DU145 cells assessed as accumulation at G2/M phase at 0.5 uM after 48 hrs by propidium iodide staining-based flow cytometric analysis (reference value: 1.97%); assay type: functional
DU-145 [22] = assay: Induction of apoptosis in human DU145 cells assessed as viable cells at 0.5 uM after 48 hrs by annexin V-FITC/propidium iodide staining-based flow cytometric analysis (reference value: 97.95%); assay type: functional; details: DU-145, 48 h, read-out: Activity
DU-145 [23] = assay: Cell cycle arrest in human DU145 cells assessed as accumulation at S phase at 0.5 uM after 48 hrs by propidium iodide staining-based flow cytometric analysis (reference value: 4.02%); assay type: functional
DU-145 [24] = assay: Induction of apoptosis in human DU145 cells assessed as necrotic cells at 1 uM after 48 hrs by annexin V-FITC/propidium iodide staining-based flow cytometric analysis (reference value: 0.1%); assay type: functional
DU-145 [25] = assay: Induction of apoptosis in human DU145 cells assessed as DNA fragmented cells at 0.5 uM after 48 hrs by Hoechst 33258 staining-based confocal microscopic analysis; assay type: functional, cell-based; outline: as §4
HeLa = assay: Cytotoxicity against human HeLa cells after 48 hrs by MTT assay; assay type: functional, cell-based; outline: as §3
DU-145 [26] = assay: Cell cycle arrest in human DU145 cells assessed as accumulation at G2/M phase at 1 uM after 48 hrs by propidium iodide staining-based flow cytometric analysis (reference value: 1.97%); assay type: functional
MCF7 = assay: Cytotoxicity against human MCF7 cells after 48 hrs by MTT assay; assay type: functional, cell-based; details: MCF7, 48 h; outline: as §3

COc1cc([C@@H]2c3cc4c(cc3[C@@H](O[C@@H]3O[C@@H]5CO[C@@H](C)O[C@H]5[C@H](O)[C@H]3O)[C@H]3COC(=O)[C@H]23)OCO4)cc(OC)c1O
Activity [1]: Active

CSC(=S)NCc1cc2c([nH]c3ccccc32)c(-c2ccc(F)cc2)n1
Activity (DU-145 [2]): 7.34% | Activity (Calf thymus DNA [3]): Active | Activity (DU-145 [4]): 14.68% | Activity (Calf thymus DNA [5]): Active | IC50 (DU-145 [6]): 1.34 µM | Activity (DU-145 [7]): 0.14% | Activity (DU-145 [8]): 1.07% | IC50 (A549): 4.36 µM | Activity (Calf thymus DNA [9]): Active | Activity (DU-145 [10]): 3.34% | Activity (DU-145 [11]): 75.52% | Activity (DU-145 [12]): 4.4% | Activity (DU-145 [13]): 84.83% | Activity (DU-145 [14]): Active | Activity (DU-145 [15]): 4.17% | Activity (Calf thymus DNA [16]): Active | inhibition [17]: Active | Activity (Calf thymus DNA [18]): Active | Activity (DU-145 [19]): 15.61% | viability at 1 µM (DU-145 [20]): 80% | Activity (DU-145 [21]): 1.98% | viability at 0.5 µM (DU-145 [22]): 94.6% | Activity (DU-145 [23]): 3.36% | Activity (DU-145 [24]): 0.96% | Activity (DU-145 [25]): Active | IC50 (HeLa): 3.46 µM | Activity (DU-145 [26]): 2.33% | IC50 (MCF7): 2.45 µM

CSC(=S)NCc1cc2c3ccccc3n(C)c2c(-c2ccc(C(F)(F)F)cc2)n1
Activity (DU-145 [2]): 10.12% | Activity (Calf thymus DNA [3]): Active | Activity (DU-145 [4]): 21.19% | Activity (Calf thymus DNA [5]): Active | IC50 (DU-145 [6]): 0.79 µM | Activity (DU-145 [7]): 0.93% | Activity (DU-145 [8]): 3.82% | IC50 (A549): 3.54 µM | Activity (Calf thymus DNA [9]): Active | Activity (DU-145 [10]): 5.31% | Activity (DU-145 [11]): 70.81% | Activity (DU-145 [12]): 2.18% | Activity (DU-145 [13]): 78.9% | Activity (DU-145 [14]): Active | Activity (DU-145 [15]): 13.7% | Activity (Calf thymus DNA [16]): Active | Activity (Calf thymus DNA [18]): Active | Activity (DU-145 [19]): 18.6% | viability at 1 µM (DU-145 [20]): 75% | Activity (DU-145 [21]): 3.73% | viability at 0.5 µM (DU-145 [22]): 81.5% | Activity [1]: Active | Activity (DU-145 [23]): 5.18% | Activity (DU-145 [24]): 1.65% | Activity (DU-145 [25]): Active | IC50 (HeLa): 1.47 µM | Activity (DU-145 [26]): 5.36% | IC50 (MCF7): 1.09 µM

NCc1cc2c([nH]c3ccccc32)c(-c2ccc(F)cc2)n1
IC50 (DU-145 [6]): 13.8 µM | IC50 (A549): 21.1 µM | IC50 (HeLa): 22.5 µM | IC50 (MCF7): 17.9 µM

COc1ccc(-c2nc(CNC(=S)SCc3ccccc3)cc3c2[nH]c2ccccc23)cc1
IC50 (DU-145 [6]): 13.8 µM | IC50 (A549): 17.7 µM | IC50 (HeLa): 24.1 µM | IC50 (MCF7): 10 µM

C=CCSC(=S)NCc1cc2c([nH]c3ccccc32)c(-c2cc(OC)c(OC)c(OC)c2)n1
IC50 (DU-145 [6]): 13.8 µM | IC50 (A549): 12.8 µM | IC50 (HeLa): 23.2 µM | IC50 (MCF7): 15.8 µM

CSC(=S)NCc1cc2c3ccccc3n(C)c2c(-c2ccc(F)cc2)n1
IC50 (DU-145 [6]): 1.45 µM | IC50 (A549): 5.62 µM | IC50 (HeLa): 2.39 µM | IC50 (MCF7): 1.86 µM

COc1cc(-c2nc(CNC(=S)SC)cc3c2[nH]c2ccccc23)cc(OC)c1OC
IC50 (DU-145 [6]): 5.62 µM | IC50 (A549): 8.12 µM | IC50 (HeLa): 11.3 µM | IC50 (MCF7): 8.91 µM

C=CCSC(=S)NCc1cc2c3ccccc3n(C)c2c(-c2ccc(C(F)(F)F)cc2)n1
IC50 (DU-145 [6]): 1.99 µM | IC50 (A549): 4.26 µM | IC50 (HeLa): 4.67 µM | IC50 (MCF7): 4.78 µM

C=CCSC(=S)NCc1cc2c3ccccc3n(C)c2c(-c2ccc(OC)cc2)n1
IC50 (DU-145 [6]): 2.5 µM | IC50 (A549): 10 µM | IC50 (HeLa): 8.3 µM | IC50 (MCF7): 3.2 µM

C=CCSC(=S)NCc1cc2c3ccccc3n(C)c2c(-c2cc(OC)c(OC)c(OC)c2)n1
IC50 (DU-145 [6]): 19.4 µM | IC50 (A549): 18.1 µM | IC50 (HeLa): 19.9 µM | IC50 (MCF7): 20.6 µM

— ChEMBL document CHEMBL3603803, “Design and synthesis of dithiocarbamate linked β-carboline derivatives: DNA topoisomerase II inhibition with DNA binding and apoptosis inducing ability” (Bioorg Med Chem, 2015)
